From the RNAGym collection of RNA variant scans (doi:10.1002/anie.201605470)

B1: Osa-1-4 twister ribozyme (parent)
chain: CCGCCUAACACUGCCAAUGCCGGUCCCAAGCCCGGAUAAAAGUGGAGGGGGCGG

Variants of: B1
Experiment: self-cleavage, relative activity (ratio to wild type); higher = more cleavage; co-transcriptional
How it was run: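 For each read, cleavage status was taken from whether upstream sequence was present. The reads came from an Oryza sativa twister ribozyme of 54 nucleotides, whose DNA template was synthesised with 97 % wild-type base and 1 % of each other base at the 48 positions downstream of the cleavage site. The template was transcribed in vitro at 37 °C for 2 h with co-transcriptional self-cleavage, and the RNA was reverse-transcribed using a template-switching oligonucleotide, PCR-amplified and deep-sequenced. Relative activity is the fraction cleaved normalised to wild type.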

| Variant | self-cleavage |
| --- | --- |
| A46U U12A | 0.07 |
| A46U U12C | 0.06 |
| A46U U12G | 0.07 |
| A46U C31G | 0.04 |
| A46U C31A | 0.02 |
| A46U C31U | 0.04 |
| A46U C20A | 0.06 |
| A46U C20U | 0.1 |
| A46U C20G | 0.05 |
| G47U U24A | 0.05 |
| G47U U24G | 0.02 |
| G47U U24C | 0.03 |
| A46G G23C | 0.02 |
| A46G G23U | 0.03 |
| A46G G23A | 0.05 |
| G47C G54C | 0.13 |
| G47C G54U | 0.24 |
| G47C G54A | 0.14 |
| A46U G44U | 0.07 |
| A46U G44A | 0.07 |
| A46U G44C | 0.06 |
| G48A U12G | 0.04 |
| G48A U12C | 0.04 |
| G48A U12A | 0.07 |

| Variant | self-cleavage |
| --- | --- |
| G47A U24G | 0.02 |
| G47A U24C | 0.04 |
| G47A U24A | 0.04 |
| G48A G54U | 0.37 |
| G48A G54A | 0.15 |
| G48A G54C | 0.15 |
| A46U U43A | 0.08 |
| A46U U43G | 0.07 |
| A46U U43C | 0.06 |
| A46U G51C | 0.05 |
| A46U G51A | 0.09 |
| A46U G51U | 0.06 |
| G47A | 0.51 |
| G47C | 0.17 |
| G47U | 0.42 |
| G47C U12G | 0.06 |
| G47C U12A | 0.06 |
| G47C U12C | 0.05 |
| G47A U12A | 0.08 |
| G47A U12G | 0.06 |
| G47A U12C | 0.07 |
| A46G G49U | 0.03 |
| A46G G49A | 0.03 |
| A46G G49C | 0.03 |

| Variant | self-cleavage |
| --- | --- |
| G47C U18C | 0.1 |
| G47C U18G | 0.24 |
| G47C U18A | 0.12 |
| G48A G49A | 0.05 |
| G48A G49C | 0.03 |
| G48A G49U | 0.04 |
| A46U G50A | 0.08 |
| A46U G50U | 0.09 |
| A46U G50C | 0.07 |
| A46G G47U | 0.06 |
| A46G G47C | 0.03 |
| A46G G47A | 0.06 |
| A46U C26G | 0.03 |
| A46U C26U | 0.06 |
| A46U C26A | 0.02 |
| A46G G45C | 0.03 |
| A46G G45A | 0.06 |
| A46G G45U | 0.03 |
| A46U C14G | 0.03 |
| A46U C14U | 0.06 |
| A46U C14A | 0.03 |
| G47A G48A | 0.08 |
| G47A G48C | 0.04 |
| G47A G48U | 0.04 |

| Variant | self-cleavage |
| --- | --- |
| A46U U37G | 0.11 |
| A46U U37A | 0.05 |
| A46U U37C | 0.09 |
| G47A G49U | 0.04 |
| G47A G49C | 0.04 |
| G47A G49A | 0.05 |
| G48A U43G | 0.06 |
| G48A U43A | 0.06 |
| G48A U43C | 0.06 |
| G47U U37G | 0.51 |
| G47U U37A | 0.23 |
| G47U U37C | 0.37 |
| A46U G54C | 0.08 |
| A46U G54U | 0.17 |
| A46U G54A | 0.08 |
| A46U C21G | 0.02 |
| A46U C21A | 0.07 |
| A46U C21U | 0.06 |
| A46U G53U | 0.09 |
| A46U G53A | 0.1 |
| A46U G53C | 0.05 |
| A46U U18G | 0.09 |
| A46U U18C | 0.08 |
| A46U U18A | 0.05 |

| Variant | self-cleavage |
| --- | --- |
| G47A G50C | 0.07 |
| G47A G50A | 0.36 |
| G47A G50U | 0.09 |
| G47C G51C | 0.05 |
| G47C G51A | 0.09 |
| G47C G51U | 0.05 |
| A46G G53C | 0.03 |
| A46G G53U | 0.07 |
| A46G G53A | 0.07 |
| A46U G47C | 0.04 |
| A46U G47U | 0.05 |
| A46U G47A | 0.06 |
| G47C G48U | 0.03 |
| G47C G48C | 0.05 |
| G47C G48A | 0.04 |
| A46U C52U | 0.09 |
| A46U C52A | 0.1 |
| A46U C52G | 0.12 |
| G47U G53C | 0.06 |
| G47U G53A | 0.18 |
| G47U G53U | 0.1 |
| G47C U43A | 0.1 |
| G47C U43C | 0.08 |
| G47C U43G | 0.07 |

| Variant | self-cleavage |
| --- | --- |
| G47C U37G | 0.21 |
| G47C U37C | 0.15 |
| G47C U37A | 0.09 |
| A46G G48C | 0.03 |
| A46G G48A | 0.02 |
| A46G G48U | 0.02 |
| A46G U18G | 0.13 |
| A46G U18A | 0.06 |
| A46G U18C | 0.07 |
| A46G U37C | 0.08 |
| A46G U37G | 0.09 |
| A46G U37A | 0.05 |
| G48C G54A | 0.11 |
| G48C G54C | 0.1 |
| G48C G54U | 0.2 |
| A46G C52U | 0.09 |
| G48A G51C | 0.04 |
| G48A G51U | 0.05 |
| G48A G51A | 0.1 |
| A46U G49A | 0.04 |
| A46U G49U | 0.05 |
| A46U G49C | 0.04 |
| G47A G53C | 0.06 |
| G47A G53A | 0.13 |

| Variant | self-cleavage |
| --- | --- |
| G47A G53U | 0.08 |
| A46U U24G | 0.01 |
| A46U U24C | 0.05 |
| A46U U24A | 0.04 |
| G47A U18A | 0.33 |
| G47A U18C | 0.22 |
| G47A U18G | 0.56 |
| A46U C27U | 0.06 |
| A46U C27A | 0.04 |
| A46U C27G | 0.03 |
| A46U C15U | 0.06 |
| A46U C15G | 0.08 |
| A46U C15A | 0.05 |
| A46G G54A | 0.07 |
| A46G G54C | 0.06 |
| A46G G54U | 0.11 |
| A46G G44U | 0.07 |
| A46G G44A | 0.05 |
| A46G G44C | 0.05 |
| G48C G50A | 0.3 |
| G48C G50U | 0.1 |
| G48C G50C | 0.1 |
| A46G U12G | 0.07 |
